Consider one compound from ChEMBL document CHEMBL4017500 (J Med Chem, 2017).

Data set [1] has as its target Carbonic anhydrase 2 (Homo sapiens) (UniProt P00918). Kind of data set: Inhibition of human carbonic anhydrase 2 at 50 to 100 uM using p-nitrophenyl acetate as substrate preincubated for 10 mins followed by substrate addition measured for 15 mins. The method, boiled down:
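hCAII (100 nM) in 50 mM HEPES pH 8.0 pre-incubated with inhibitor for 10 min at 30 °C. p-Nitrophenyl acetate (500 μM) then added and absorbance at 405 nm followed 15 min. Activity relative to no-inhibitor wells, with 50 μM benzene sulfonamide as 0%. Run in triplicate.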

The target in data set [2] is T1, Protein deacetylase HDAC6 (Homo sapiens) (UniProt Q9UBN7).
T1 sequence (whole entry): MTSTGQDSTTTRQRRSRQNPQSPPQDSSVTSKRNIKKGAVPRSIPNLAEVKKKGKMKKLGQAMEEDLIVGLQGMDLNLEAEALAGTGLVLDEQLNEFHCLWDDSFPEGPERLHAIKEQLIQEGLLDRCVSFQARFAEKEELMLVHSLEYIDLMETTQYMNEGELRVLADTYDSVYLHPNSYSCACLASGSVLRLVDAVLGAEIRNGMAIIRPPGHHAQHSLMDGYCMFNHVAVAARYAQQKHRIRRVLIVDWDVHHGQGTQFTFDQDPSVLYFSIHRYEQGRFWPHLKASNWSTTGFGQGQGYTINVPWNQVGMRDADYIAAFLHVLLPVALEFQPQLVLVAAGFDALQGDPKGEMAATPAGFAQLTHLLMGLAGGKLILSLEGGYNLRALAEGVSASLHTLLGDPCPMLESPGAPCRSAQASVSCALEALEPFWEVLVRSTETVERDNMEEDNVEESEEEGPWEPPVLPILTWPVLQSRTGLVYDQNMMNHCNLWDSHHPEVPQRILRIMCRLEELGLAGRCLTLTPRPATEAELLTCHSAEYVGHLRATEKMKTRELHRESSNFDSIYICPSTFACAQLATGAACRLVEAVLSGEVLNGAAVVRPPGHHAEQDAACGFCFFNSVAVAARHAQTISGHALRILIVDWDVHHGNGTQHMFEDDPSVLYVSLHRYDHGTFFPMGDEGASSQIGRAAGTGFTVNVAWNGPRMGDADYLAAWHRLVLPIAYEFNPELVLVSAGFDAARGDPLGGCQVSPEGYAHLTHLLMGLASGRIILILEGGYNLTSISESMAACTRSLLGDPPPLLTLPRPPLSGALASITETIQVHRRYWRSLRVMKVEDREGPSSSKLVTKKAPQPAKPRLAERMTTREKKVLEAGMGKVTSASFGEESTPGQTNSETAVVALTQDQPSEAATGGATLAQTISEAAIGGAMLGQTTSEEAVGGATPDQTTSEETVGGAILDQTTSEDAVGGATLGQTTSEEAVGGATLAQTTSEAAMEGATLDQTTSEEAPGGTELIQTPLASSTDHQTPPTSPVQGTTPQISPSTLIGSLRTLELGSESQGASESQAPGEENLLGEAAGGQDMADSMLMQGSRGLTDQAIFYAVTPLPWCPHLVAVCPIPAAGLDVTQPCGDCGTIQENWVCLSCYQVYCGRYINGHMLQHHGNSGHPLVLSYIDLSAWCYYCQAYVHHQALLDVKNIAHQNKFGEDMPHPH
Kind of data set: Inhibition of full length human N-terminal GST-tagged HDAC6 expressed in baculovirus infected sf9 cells at 50 to 100 uM using HDAC substrate 3 preincubated for 5 mins followed by substrate addition measured after 30 mins by fluorescence assay. The method, boiled down:
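Inhibitor pre-incubated 5 min, then HDAC substrate 3 (20 μM) added, 30 min at 37 °C. Developer added for 15 min at room temperature; fluorescence read at ex/em 360/460 nm. Activity relative to no-inhibitor wells, with 200 μM SAHA as 0%. Run in triplicate.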

Data set [3] deals with Bacteria. Kind of data set: Binding affinity to bacterial CoCoNDM-1 expressed in Escherichia coli BL21(DE3) assessed as CoCoNDM-1-compound ternary complex formation at 1 equiv by 1H NMR spectroscopic method. The method, boiled down: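 Apo-NDM-1 concentrated to ~1 mM and loaded with 2 equiv CoCl2. Samples in 50 mM HEPES, 150 mM NaCl, 10% D2O, pH 6.8. Compounds from 50–100 mM DMSO stocks titrated in ~5 μL aliquots. 1H spectra recorded at 292 K, 300.16 MHz.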

In data set [4] the test system is Klebsiella pneumoniae. Briefly: Effect on growth of Klebsiella pneumoniae isolate Pd1.48 at 100 mg/L after 18 to 20 hrs by broth microdilution assay. The method, boiled down: (§1)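 Mueller-Hinton broth microdilution per CLSI, triplicate. blaNDM-1 clinical isolates grown from OD600 0.1 to 0.224 (~1–2 × 10^8 CFU/mL), diluted 3 μL into 4997 μL MH, and 100 μL added to 100 μL of compound (100 mg/L) alone. Incubated 37 °C for 18–20 h, then scored for growth.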
A general note: Broth dilution looks for growth in wells or tubes with falling amounts of substance.

Data set [5] has as its target Macrophage metalloelastase (Homo sapiens) (UniProt P39900). Briefly: Inhibition of human MMP12 (Phe99 to Leu271 residues) expressed in Escherichia coli at 10 uM using Mca-Pro-LeuGly-Leu-Dpa-Ala-Arg-NH2.AcOH as substrate preincubated for 30 mins followed by substrate addition measured after 20 mins by fluorescence assay relative to control. The method, boiled down:
(§2)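 Human recombinant MMP-2 (1.16 U/well) or MMP-12 (0.007 U/well) in 50 mM HEPES, 10 mM CaCl2, 0.05% Brij-35, pH 7.5. Enzyme and inhibitor pre-incubated 30 min at 37 °C, then OmniMMP fluorogenic substrate (4 μM) added. Fluorescence rise followed 20 min at ex/em 320/400 nm. Activity relative to no-inhibitor wells, with 200 μM NSA as 0%. Run in triplicate.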

Data set [6] relates to Escherichia coli. Briefly: Effect on growth of Escherichia coli isolate Ah8.71 at 100 mg/L after 18 to 20 hrs by broth microdilution assay. The method, boiled down: as §1
The target of data set [7] is Beta-lactamase VIM-2 (Pseudomonas aeruginosa, UniProt Q9K2N0). Kind of data set: Inhibition of Pseudomonas aeruginosa VIM2 expressed in Escherichia coli BL21(DE3) using fluorocillin as substrate preincubated for 10 mins followed by substrate addition measured after 20 mins by HTS assay.
Data set [8] addresses Metallo-beta-lactamase type 2 (Serratia marcescens, UniProt P52699). Kind of data set: Inhibition of Serratia marcescens IMP1 expressed in Escherichia coli BL21(DE3) using fluorocillin as substrate preincubated for 10 mins followed by substrate addition measured after 20 mins by HTS assay.
The target of data set [9] is Macrophage metalloelastase (Homo sapiens) (UniProt P39900). Briefly: Inhibition of human MMP12 (Phe99 to Leu271 residues) expressed in Escherichia coli at 50 to 100 uM using Mca-Pro-LeuGly-Leu-Dpa-Ala-Arg-NH2.AcOH as substrate preincubated for 30 mins followed by substrate addition measured after 20 mins by fluorescence assay relative to control. The method, boiled down: as §2

Data set [10] deals with Klebsiella pneumoniae. Kind of data set: Effect on growth of Klebsiella pneumoniae isolate Pd1.54 at 100 mg/L after 18 to 20 hrs by broth microdilution assay. The method, boiled down: as §1
The subject of data set [11] is Escherichia coli. Briefly: Effect on growth of Escherichia coli isolate Ch8.68 at 100 mg/L after 18 to 20 hrs by broth microdilution assay. The method, boiled down: as §1

The structures appear in SMILES notation. Activity calls are given as the source filed them. The calls are words filed in the database; no cut-off is given here.

Macrophage metalloelastase (Homo sapiens), sequence (P39900 106-470 limits assumed): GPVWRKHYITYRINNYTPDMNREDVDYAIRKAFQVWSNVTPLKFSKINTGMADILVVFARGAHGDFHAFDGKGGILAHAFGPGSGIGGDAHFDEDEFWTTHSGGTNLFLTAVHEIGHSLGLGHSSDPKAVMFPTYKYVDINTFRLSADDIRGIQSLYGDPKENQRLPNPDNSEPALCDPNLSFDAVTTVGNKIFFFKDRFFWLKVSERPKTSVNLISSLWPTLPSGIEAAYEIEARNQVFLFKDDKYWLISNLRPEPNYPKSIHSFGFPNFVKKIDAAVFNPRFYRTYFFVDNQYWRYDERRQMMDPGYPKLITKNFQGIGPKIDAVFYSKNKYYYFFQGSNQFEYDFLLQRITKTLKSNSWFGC
Metallo-beta-lactamase type 2, sequence (P52699 whole entry): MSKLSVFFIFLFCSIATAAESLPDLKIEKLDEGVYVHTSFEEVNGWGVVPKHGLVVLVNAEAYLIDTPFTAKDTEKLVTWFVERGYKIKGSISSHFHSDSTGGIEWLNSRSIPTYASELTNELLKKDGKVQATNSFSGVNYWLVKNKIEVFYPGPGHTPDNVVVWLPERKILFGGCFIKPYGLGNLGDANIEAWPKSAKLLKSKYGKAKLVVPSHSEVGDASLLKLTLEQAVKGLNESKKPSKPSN

Consider `Nc1cccc(-c2cc(C(=O)O)nc(C(=O)O)c2)c1`, for which the inhibition (in general, the relative decrease from the control value, in per cent) in data set [1] is less than 50%; in data set [2], less than 50%; in [5] it was 48%; in data set [9], less than 50%. Also, the result in [3] was Active. For the same compound, the Activity entry in data set [4], in data set [6], in data set [10] and in [11] was “Non-Toxic” throughout. Also, the figures for the IC50 in data set [7] and in data set [8] were 210 nM and 240 nM, respectively.
